# HCT116 bCat-KO: beta-catenin-lacking colon tumor cell growth suppression. HCT116 beta-catenin knockout viability, CellTiter-Glo, 60 h; active compounds read low. viability, % at 10 µM. 140,000 tested, 1.5% active;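 active means viability at or under a set limit, the compound median less 4 SD, cut at about 6% in these data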
# H69AR growth 86K: growth inhibitors of human H69AR lung tumor cells | H69AR lung tumor viability, ATP luminescence, 72 h; active compounds read low | viability, % at 10 µM | 85,000 tested, 6% active | AID 598;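 active means viability at or below 40%; inactive means viability above 40%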;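 further: multidrug resistant small cell line overexpressing MRP-1 efflux transporter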
# HCT116 PTEN-null: suppresses growth of cells with PTEN deletion; HCT116 PTEN-null viability, CellTiter-Glo, 60 h; active compounds read low; viability, % at 10 µM; 140,000 tested, 1.2% active; AID 827;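 active means viability at or below a set limit, 4 SD under the median of all tested compounds, cut at about 3.7% in these data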;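 further: PTEN knockout HCT116 line with beta catenin targeted HCT116 as companion control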
# HUVEC prolif 384: blocks proliferation of human endothelial cells; HUVEC proliferation, CellTiter-Glo luminescence, 72 h; active compounds read low; viability, % at 10 µM (by protocol); 86,000 tested, 1.1% active;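 active means viability at or below 30%; inactive means viability above 30%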
# Lung fibro prol: blocks proliferation of human lung fibroblasts; LL 47 human lung fibroblast viability, ATP luminescence; active compounds read low; viability, % at 10 µM; 85,000 tested, 1.1% active; AID 719;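 active means viability at or below 50% in the single dose screen; inactive means viability above 50%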;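 further: compound exposure lasted 72 h before the ATP readout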
#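 Material: human lung fibroblast line LL 47, low passage; Evaluation: viability percentage against median untreated-cell control; Buffer or medium: 15% FBS in IMEM; Incubation: 72 h compound exposure at 37 °C after overnight plating; Dosing: 0.1% DMSO in all compound wells; Measured by: CellTiter-Glo luminescence.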
# Calb biofilm kill: kills Candida albicans biofilms | AID 834 | C. albicans biofilm + clotrimazole, Alamar Blue | 85,000 tested, 0.14% active | inhibition, % at 6 µM;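 active means inhibition above 20%; inactive means inhibition below 20%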;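 further: preformed 24 hr biofilms exposed to compound for 48 hr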
# Hits are given with their value; – = inactive; · = not tested or not shown. Only a selection was taken, and hits are over-represented in it overall.
SMILES,HCT116 bCat-KO,H69AR growth 86K,HCT116 PTEN-null,HUVEC prolif 384,Lung fibro prol,Calb biofilm kill
Clc1ccccc1CSc1nnc(-c2ccccn2)n1Cc1ccco1,–,–,–,–,–,–
Cc1ccc(C)c(OCC(=O)Nc2nonc2NC(=O)COc2cc(C)ccc2C)c1,–,19,–,–,–,–
CCOC(=O)N1CCC(NC(=O)c2cnn3c(C(F)(F)F)cc(-c4cccc(OC)c4)nc23)CC1,·,–,·,–,27.1,–
CCC1(C)Cc2c(sc3c2c(=O)n(C)c2nnc(SCC(=O)c4ccccc4)n32)CO1 (stereo not given),·,4.2,·,–,35,–
OC(COCC(F)(F)C(F)(F)C(F)(F)C(F)F)Cn1c2ccc(Cl)cc2c2cc(Cl)ccc21 (stereo not given),2.2,·,1.7,·,·,·
CCC1(C)Cc2c(sc3c2c2ncnn2c2nnc(SCC(=O)NCc4ccco4)n32)CO1 (stereo not given),–,37,–,–,–,–
CCN(Cc1ccccc1)c1ccc(/C=N/NC(=S)NC(C)C)cc1,–,·,–,·,·,·
Cc1ccc(SCCc2ccc(C)nc2)cc1,–,·,–,·,·,·
COc1ccccc1N1CCN(c2nc(C)nc3c2oc2ccccc23)CC1,–,–,–,–,–,–
Cc1cccc(N2C(=O)C(Oc3ccc(Cl)cc3Cl)C2C=O)c1C (stereo not given),5.2,·,–,·,·,·
COc1ccccc1OCC(=O)Sc1ccc(C)cc1,–,–,–,–,–,–
Cc1cc(C(=O)CSc2nnc(Nc3ccccc3F)s2)c(C)n1CC1CCCO1 (stereo not given),–,–,–,–,–,–
Cc1ccc(C(=O)N/C(=C/c2ccc(-c3cc(C(F)(F)F)ccc3Cl)o2)C(=O)NCc2cccnc2)cc1,–,·,–,·,·,·
O=S(=O)(/N=C(/c1ccccc1)N1CCCCC1)c1ccccc1,–,·,–,·,·,·
CCCCc1ccc(Nc2nc(CCC)cc(=O)[nH]2)cc1,–,–,–,2.5,–,–
COc1ccc2cc(C(c3nnnn3C(C)(C)C)N3CCc4ccccc4C3)c(=O)[nH]c2c1 (stereo not given),3.5,–,–,–,–,–
CCN(CC)c1ccc(-c2nn3c(-c4n[nH]c5c4CCC5)nnc3s2)cc1,–,22,–,–,45,–
Cc1noc(C)c1S(=O)(=O)N(C)CC(=O)Nc1ccc(F)cc1,–,–,–,–,–,–
COc1ccc(-c2nnn(CC(=O)N(Cc3ccc(F)cc3)C(C(=O)NC3CCCC3)c3ccc(F)cc3)n2)cc1 (stereo not given),·,27,·,–,12,–
CN(C1CCCCC1)S(=O)(=O)c1ccc(C(=O)N2CCN(c3nc4ccccc4s3)CC2)cc1,–,·,–,·,·,·
CCCCNC(=O)c1sc2nc(C)cc(COC)c2c1-n1cccc1,–,35,–,–,–,–
COc1ccc(C(=O)C(CN2CCOCC2)c2ccccc2)cc1F (stereo not given),1.6,1.9,1.3,–,15,–
COc1ccc(NC(=O)c2cccc(-n3c(C)ccc3C)c2)c(OC)c1,–,·,–,·,·,·
CCOc1ccccc1-c1nc(-c2ccc(NC(=O)Cc3ccc(OC)cc3)cc2)no1,–,11,–,20,–,–
Cc1sc2nc3c(C(=O)N4CCN(c5ncccn5)CC4)cccn3c(=O)c2c1C,·,–,·,–,–,–
SMILES,HCT116 bCat-KO,H69AR growth 86K,HCT116 PTEN-null,HUVEC prolif 384,Lung fibro prol,Calb biofilm kill
CCN(CC(=O)Nc1cccc(OC)c1)c1ncnc2sc(C)c(C)c12,–,·,–,·,·,·
CC1=C(C(=O)Nc2ccccc2)C(c2ccc(C)o2)n2c(s/c(=C/c3ccccc3)c2=O)=N1 (stereo not given),–,23,–,–,–,–
N#Cc1ccc(-c2cccnc2)nc1SCC(=O)Nc1sc2c(c1C#N)CCC2,–,–,–,–,31,–
COc1cc(-c2nc(-c3ccccc3)c(-c3ccc(F)cc3)[nH]2)cc2c1OCO2,–,·,–,·,·,·
CCCCCCCCC(=O)NCCOc1ccc(OC)cc1,–,·,–,·,·,·
Cc1ccc(S(=O)(=O)N2CCC(C(=O)N/N=C/c3cccnc3)CC2)cc1,–,·,–,·,·,·
O=C(CSCc1ccccc1)Nc1ccc(Cl)cn1,–,–,–,–,–,–
O=C(COc1nc2ccccc2nc1N1CCOCC1)Nc1cccc(S(=O)(=O)N2CCCCC2)c1,–,·,–,·,·,·
Cc1nc(NC(=O)c2ccccc2)sc1-c1csc(NCc2ccco2)n1,–,17.8,–,–,–,–
COc1ccc(C(=O)CC(=O)C(=O)NCCc2cccc(C)c2)cc1,–,·,–,·,·,·
CCOc1ccccc1-c1nc(-c2ccc(NC(=O)c3ccc(Br)o3)cc2)no1,–,–,–,–,–,–
Cc1ccc(O)c(-c2cc(-c3ccccc3C)[nH]n2)c1,–,0.5,–,–,–,–
Cc1ccc(NC(=O)C(=O)NCCOc2ccccc2Cl)cc1,–,·,–,·,·,·
COc1ccc(/C=N/n2cc(-c3ccc(OC)cc3)nc2N)cc1,–,25.1,–,–,–,–
Cc1ccccc1NC(=O)c1ccc2c(c1)OCCO2,–,–,1.9,–,–,–
Cc1ccc(NC(=O)C2c3ccccc3Oc3ccccc32)c(C)c1,–,·,–,·,·,·
Cc1ccc(NC(=O)Cn2nnc(C(=O)NCc3ccccc3)c2N)cc1C,–,·,–,·,·,·
Cc1cccc(NC(=O)C2CCCN2/C=C/C(=O)C(F)(F)F)c1C (stereo not given),–,·,–,·,·,·
O=C(c1cccc([N+](=O)[O-])c1)N1CCCN(C(=O)c2cccc([N+](=O)[O-])c2)CC1,–,·,–,·,·,·
CC1CCC(C(C)C)C2=C1C(C#N)(C#N)C(C#N)(C#N)C(c1ccccc1)N2 (stereo not given),–,0.0,–,28,32,–
O=S(=O)(c1ccc(N2CCC(c3ccc(Cl)cc3)=N2)cc1)N(CCO)CCO,–,12.6,–,–,–,–
O=C(O)CCCC(=O)N1N=C(c2c(-c3ccccc3)c3cc(Cl)ccc3[nH]c2=O)CC1c1cccs1 (stereo not given),–,·,–,·,·,·
Cn1c(-c2ccc3c(c2)OCO3)cnc1N,–,–,–,–,–,–
CCCCCC/C(=N/O)c1ccccn1,4.2,24.7,–,28.4,–,–
CCOC(=O)c1[nH]c2c(c1-c1ccccc1)C(=O)CC(c1ccccc1)C2 (stereo not given),–,·,–,·,·,·
SMILES,HCT116 bCat-KO,H69AR growth 86K,HCT116 PTEN-null,HUVEC prolif 384,Lung fibro prol,Calb biofilm kill
Cc1ccc2[nH]c3c(N4CCN(Cc5ccc6c(c5)OCO6)CC4)ncnc3c2c1,–,–,–,–,–,–
CS(=O)(=O)N1CCN(c2ccccc2NC(=O)c2ccc(-c3ccc(Cl)cc3Cl)o2)CC1,–,–,–,–,–,–
O=C(Nc1ccccc1)c1nnsc1S(=O)c1ccc(Cl)cc1 (stereo not given),–,·,2.2,·,·,·
c1ccc(-n2ncc3c(N4CCN(c5ccccn5)CC4)nc(N4CCCCC4)nc32)cc1,·,–,·,–,–,–
CCCCCCNC(=O)c1c(O)c2cccc3c2n(c1=O)CCC3,–,–,–,–,–,–
Cc1cc(C(=O)Nc2sc3c(c2C#N)CCC(C)C3)cs1 (stereo not given),–,19,–,–,–,–
CC(=O)Nc1nonc1-c1nc2ccccc2n1Cc1ccccc1,–,·,–,·,·,·

# Assay outcomes from PubChem.
